Test results from ChEMBL document CHEMBL1806409, “Design, synthesis and biological evaluation of novel 4-thiazolidinones containing indolin-2-one moiety as potential antitumor agent” (Eur J Med Chem, 2011).

Columns and labels:
HT-29 [1] = experiment: Cytotoxicity against human HT-29 cells assessed as cell growth inhibition after 72 hrs by MTT assay; assay type: functional, cell-based; conditions: HT-29, 72 h
Method in brief: (§1)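 Cancer lines grown in MEM with 10% FBS. About 4 × 10³ cells/well were seeded in MEM and incubated 24 h at 37 °C, 5% CO₂. Compounds were then added at final concentrations and exposure ran 72 h. MTT was added for 4 h at 37 °C and formazan dissolved in DMSO. Absorbance was read at 492 nm against a 630 nm reference. IC50 is the average of three determinations.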

NCI-H460 = experiment: Cytotoxicity against human H460 cells assessed as cell growth inhibition after 72 hrs by MTT assay; assay type: functional, cell-based; conditions: NCI-H460, 72 h; method in brief: as §1
MDA-MB-231 = experiment: Cytotoxicity against human MDA-MB-231 cells assessed as cell growth inhibition after 72 hrs by MTT assay; assay type: functional, cell-based; conditions: MDA-MB-231, 72 h; method in brief: as §1
SMMC-7721 = experiment: Cytotoxicity against human SMMC7721 cells assessed as cell growth inhibition after 72 hrs by MTT assay; assay type: functional, cell-based; conditions: SMMC-7721, 72 h; method in brief: as §1
WI-38 [2] = experiment: Cytotoxicity against human WI38 cells assessed as cell growth inhibition after 72 hrs by MTT assay; assay type: cell-based; conditions: WI-38, 72 h
Method in brief: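 WI-38 normal human fetal lung fibroblasts were seeded at about 4 × 10³ cells/well and held 24 h at 37 °C, 5% CO₂, then exposed to compounds for 72 h. MTT was given for 4 h at 37 °C and formazan dissolved in DMSO. A492 was read with a 630 nm reference, and IC50 was averaged from three runs.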

HT-29 [3] = experiment: Selectivity index, ratio of IC50 for human WI38 cells to IC50 for human HT-29 cells; assay type: functional
Method in brief: (§2)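 The index is the IC50 in WI-38 normal fibroblasts divided by the IC50 in the cancer line (H460 or HT-29). Each IC50 comes from a 72 h MTT growth-inhibition assay averaged over three determinations.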

WI-38 [4] = experiment: Selectivity index, ratio of IC50 for human WI38 cells to IC50 for human H460 cells; assay type: functional; method in brief: as §2

| Compound | IC50 (HT-29 [1]) | IC50 (NCI-H460) | IC50 (MDA-MB-231) | IC50 (SMMC-7721) | IC50 (WI-38 [2]) | Ratio IC50 (HT-29 [3]) | Ratio IC50 (WI-38 [4]) |
| --- | --- | --- | --- | --- | --- | --- | --- |
| CCN(CC)CCCn1c(=O)c(=Cc2cc(OC)c(OC)c(OC)c2)s/c1=C1\C(=O)Nc2ccc(Cl)cc21 (mixture of isomers) | > 200 µM | 2.99 µM | > 200 µM |  |  |  |  |
| CCN(CC)CCCn1c(=O)c(=Cc2cc(OC)c(OC)c(OC)c2)s/c1=C1\C(=O)Nc2ccc(F)cc21 (mixture of isomers) | > 200 µM | 0.78 µM | > 200 µM | 2.21 µM | 2.02 µM |  |  |
| CN(C)CCn1c(=O)c(=Cc2ccc(F)cc2F)s/c1=C1\C(=O)Nc2cc(F)ccc21 (mixture of isomers) | 6.46 µM | 3.2 µM | 8.44 µM |  |  |  |  |
| CCN(CC)CCCn1c(=O)c(=Cc2ccccc2O)s/c1=C1\C(=O)Nc2ccc(Br)cc21 (mixture of isomers) | 18.1 µM | 51.7 µM | 19.9 µM |  |  |  |  |
| CCN(CC)CCCn1c(=O)c(=Cc2ccccc2O)s/c1=C1\C(=O)Nc2ccc(C)cc21 (mixture of isomers) | 8.07 µM | 11.3 µM | 15.9 µM |  |  |  |  |
| CCN(CC)CCCn1c(=O)c(=Cc2ccccc2O)s/c1=C1\C(=O)Nc2ccccc21 (mixture of isomers) | > 200 µM | > 200 µM | > 200 µM |  |  |  |  |
| COc1ccc(C=c2s/c(=C3\C(=O)Nc4cc(F)ccc43)n(CCN(C)C)c2=O)c(OC)c1 (mixture of isomers) | 0.868 µM | 20.5 µM | 4.83 µM | 6.81 µM | 3.01 µM |  |  |
| CN(C)CCn1c(=O)c(=Cc2ccc(O)cc2)s/c1=C1\C(=O)Nc2ccc(F)cc21 (mixture of isomers) | 1.48 µM | 1.27 µM | 4.2 µM |  |  |  |  |
| Cc1ccc2c(c1)/C(=c1/sc(=Cc3ccc4c(c3)OCO4)c(=O)n1CCN(C)C)C(=O)N2 | 1.03 µM | 4.03 µM | 8.1 µM |  |  |  |  |
| CN(C)CCn1c(=O)c(=Cc2ccc(F)c(F)c2)s/c1=C1\C(=O)Nc2ccc(F)cc21 (mixture of isomers) | 3.09 µM | 44.7 µM | 9.48 µM |  |  |  |  |
| COc1ccc(OC)c(C=c2s/c(=C3\C(=O)Nc4cc(F)ccc43)n(CCN(C)C)c2=O)c1 (mixture of isomers) | 4.45 µM | 7.15 µM | 14.5 µM |  |  |  |  |
| CN(C)CCn1c(=O)c(=Cc2ccc(O)cc2)s/c1=C1\C(=O)Nc2cc(F)ccc21 (mixture of isomers) | 2.27 µM | 1.43 µM | 3.45 µM |  |  |  |  |
| COc1ccc(OC)c(C=c2s/c(=C3\C(=O)Nc4ccccc43)n(CCN(C)C)c2=O)c1 (mixture of isomers) | 96 µM | 63.7 µM | 21 µM |  |  |  |  |
| CCN(CC)CCCn1c(=O)c(=Cc2cc(OC)c(OC)c(OC)c2)s/c1=C1\C(=O)Nc2ccc(C)cc21 (mixture of isomers) | > 200 µM | 2.67 µM | > 200 µM |  |  |  |  |
| Cc1ccc2c(c1)/C(=c1/sc(=Cc3ccc(O)cc3)c(=O)n1CCN(C)C)C(=O)N2 (mixture of isomers) | 2.29 µM | 1.77 µM | 1.32 µM |  |  |  |  |
| CN(C)CCn1c(=O)c(=Cc2ccc(O)cc2)s/c1=C1\C(=O)Nc2ccc(Br)cc21 (mixture of isomers) | 1.92 µM | 1.11 µM | 2.52 µM |  |  |  |  |
| CCN(CC)CCCn1c(=O)c(=Cc2ccc3c(c2)OCO3)s/c1=C1\C(=O)Nc2cc(F)ccc21 (mixture of isomers) | 0.19 µM | 1.91 µM | 4.13 µM | 4.02 µM | 8.3 µM |  |  |
| CN(C)CCN1C(=O)/C(=C/c2ccc(O)cc2)SC1=S | 59.7 µM | 46.1 µM | 84.2 µM |  |  |  |  |
| CCN(CC)CCCn1c(=O)c(=Cc2ccc3c(c2)OCO3)s/c1=C1\C(=O)Nc2ccc(F)cc21 (mixture of isomers) | 0.025 µM | 0.075 µM | 0.77 µM | 1.95 µM | 6.98 µM | 279 | 93 |
| COc1cc(C=c2s/c(=C3\C(=O)Nc4ccc(F)cc43)n(CCN(C)C)c2=O)cc(OC)c1OC (mixture of isomers) | 2.53 µM | 1.7 µM | 1.9 µM | 6.06 µM | 8.1 µM |  |  |

| Compound | IC50 (HT-29 [1]) | IC50 (NCI-H460) | IC50 (MDA-MB-231) | IC50 (SMMC-7721) | IC50 (WI-38 [2]) | Ratio IC50 (HT-29 [3]) | Ratio IC50 (WI-38 [4]) |
| --- | --- | --- | --- | --- | --- | --- | --- |
| CCN(CC)CCCn1c(=O)c(=Cc2ccc(F)c(F)c2)s/c1=C1\C(=O)Nc2ccc(F)cc21 (mixture of isomers) | 0.64 µM | 1.3 µM | 1.22 µM | 3.07 µM | 4.3 µM |  |  |
| CCN(CC)CCCn1c(=O)c(=Cc2ccc(F)c(F)c2)s/c1=C1\C(=O)Nc2cc(F)ccc21 (mixture of isomers) | 0.028 µM | 1.12 µM | 2.9 µM | 5.33 µM | 4.45 µM |  |  |
| CN(C)CCn1c(=O)c(=Cc2ccc(O)cc2)s/c1=C1\C(=O)Nc2ccccc21 (mixture of isomers) | 1.39 µM | 0.98 µM | 4.28 µM |  |  |  |  |
| CCN(CC)CCCn1c(=O)c(=Cc2ccc(F)cc2F)s/c1=C1\C(=O)Nc2cc(F)ccc21 (mixture of isomers) | 1.52 µM | 2.33 µM | 2.1 µM |  |  |  |  |
| CCN(CC)CCCn1c(=O)c(=Cc2ccc(F)cc2F)s/c1=C1\C(=O)Nc2ccc(Cl)cc21 (mixture of isomers) | > 200 µM | 6.1 µM | > 200 µM |  |  |  |  |
| CCN(CC)CCCn1c(=O)c(=Cc2ccc(F)cc2F)s/c1=C1\C(=O)Nc2ccccc21 (mixture of isomers) | > 200 µM | 5.47 µM | > 200 µM |  |  |  |  |
| CN(C)CCn1c(=O)c(=Cc2ccc3c(c2)OCO3)s/c1=C1\C(=O)Nc2ccccc21 (mixture of isomers) | 0.7 µM | 0.82 µM | 3.23 µM | 2.74 µM | 1.77 µM |  |  |
| CN(C)CCn1c(=O)c(=Cc2ccc(O)cc2)s/c1=C1\C(=O)Nc2ccc(Cl)cc21 (mixture of isomers) | 2.46 µM | 2.03 µM | 3.25 µM |  |  |  |  |
| CCN(CC)CCCn1c(=O)c(=Cc2cc(OC)c(OC)c(OC)c2)s/c1=C1\C(=O)Nc2ccccc21 (mixture of isomers) | 1.97 µM | 1.67 µM | 2.39 µM |  |  |  |  |
| CCN(CC)CCCn1c(=O)c(=Cc2ccc3c(c2)OCO3)s/c1=C1\C(=O)Nc2ccccc21 (mixture of isomers) | 0.91 µM | 1.02 µM | 1.12 µM | 3.41 µM | 3.93 µM |  |  |
| CN(C)CCn1c(=O)c(=Cc2ccc3c(c2)OCO3)s/c1=C1\C(=O)Nc2cc(F)ccc21 | 1.36 µM | 2.81 µM | 2.42 µM |  |  |  |  |
| CCN(CC)CCCn1c(=O)c(=Cc2ccc(O)cc2)s/c1=C1\C(=O)Nc2ccc(C)cc21 (mixture of isomers) | 0.77 µM | 0.26 µM | 1.81 µM | 5.09 µM | 5.75 µM |  |  |
| CCN(CC)CCNC(=O)c1c(C)[nH]c(/C=C2\C(=O)Nc3ccc(F)cc32)c1C [SUNITINIB] | 1.3 µM | 2.7 µM | 3.7 µM | 6.47 µM | 8.56 µM |  |  |
| CCN(CC)CCCn1c(=O)c(=Cc2ccc3c(c2)OCO3)s/c1=C1\C(=O)Nc2ccc(Cl)cc21 (mixture of isomers) | 0.437 µM | 1 µM | 3.13 µM | 3.12 µM | 3.32 µM |  |  |
| CCN(CC)CCCn1c(=O)c(=Cc2ccc3c(c2)OCO3)s/c1=C1\C(=O)Nc2ccc(C)cc21 (mixture of isomers) | 2.11 µM | 1.86 µM | 3.1 µM |  |  |  |  |
| CCN(CC)CCCn1c(=O)c(=Cc2cc(OC)c(OC)c(OC)c2)s/c1=C1\C(=O)Nc2cc(F)ccc21 (mixture of isomers) | > 200 µM | 1.41 µM | > 200 µM |  |  |  |  |
| COc1ccc(C=c2s/c(=C3\C(=O)Nc4cc(F)ccc43)n(CCN(C)C)c2=O)cc1 (mixture of isomers) | 2.3 µM | 2.2 µM | 2.09 µM |  |  |  |  |
| Cc1ccc2c(c1)/C(=c1/sc(=Cc3ccc(F)c(F)c3)c(=O)n1CCN(C)C)C(=O)N2 (mixture of isomers) | 7.43 µM | 59.7 µM | > 200 µM |  |  |  |  |
| COc1ccc(C=c2s/c(=C3\C(=O)Nc4ccc(Cl)cc43)n(CCN(C)C)c2=O)c(OC)c1 (mixture of isomers) | 1.53 µM | 10.6 µM | 3.83 µM |  |  |  |  |
| CN(C)CCn1c(=O)c(=Cc2ccc(F)c(F)c2)s/c1=C1\C(=O)Nc2cc(F)ccc21 (mixture of isomers) | 12.1 µM | 6.4 µM | 25 µM |  |  |  |  |
